The text below walks through data of ChEMBL document CHEMBL4138263, “Taburnaemines A-I, Cytotoxic Vobasinyl-Iboga-Type Bisindole Alkaloids from Tabernaemontana corymbosa” (J Nat Prod, 2018).

What all share (format): functional, cell-based
Assay [1] concerns A549. The experiment in a line: Antiproliferative activity against human A549 cells after 72 hrs by sulforhodamine B assay. The conditions noted are these: A549, 72 h. The gist of the method:
(§1)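 Cells grown in RPMI-1640 with 2 mM L-glutamine, 25 mM HEPES, 10% FBS, streptomycin and penicillin; seeded at 4000–12 000 cells per well and exposed to compounds for 72 h. Fixed in 10% trichloroacetic acid, stained with 0.04% SRB, bound dye dissolved in 10 mM Tris base, absorbance read at 515 nm. IC50 from at least three independent experiments run in duplicate.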
(Sulforhodamine B stains cellular protein and so reports cell mass.)

In assay [2] the test system is MDA-MB-231. The experiment in a line: Antiproliferative activity against human MDA-MB-231 cells after 72 hrs by sulforhodamine B assay. The conditions noted are these: MDA-MB-231, 72 h. Put shortly: as §1
Assay [3] has as its system KB. The experiment in a line: Antiproliferative activity against human KB cells after 72 hrs by sulforhodamine B assay. Put shortly:
as §1

The nature of assay [4]: Antiproliferative activity against human KBVIN cells after 72 hrs by sulforhodamine B assay. Put shortly:
as §1

Assay [5] has as its system MCF7. The experiment in a line: Antiproliferative activity against human MCF7 cells after 72 hrs by sulforhodamine B assay. The conditions noted are these: MCF7, 72 h. The gist of the method: as §1

Structures are written as SMILES. Bounds are passed on as bounds.

What is called IC50 is the concentration at which inhibition is half-maximal. A low value points to inhibition by little substance. On to `C/C=C1/CN(C)[C@H]2Cc3c([nH]c4ccccc34)[C@H](c3c(OC)ccc4c5c([nH]c34)[C@]3(C(=O)OC)C[C@@H]4C[C@H](CC)[C@@H]3N(CC5)C4)C[C@H]1[C@@]2(CO)C(=O)OC`, for which the IC50 in assay [1] is 3.5 µM; in assay [2], 4.8 µM; in assay [3], 4.3 µM; in assay [4], 4.7 µM; in assay [5] it was 4.8 µM.
Turning to `C/C=C1/CN2COC[C@@]3(C(=O)OC)[C@@H]1C[C@@H](c1cc4c5c([nH]c4cc1OC)[C@]1(C(=O)OC)C[C@@H]4C[C@H](CC)[C@@H]1N(CC5)C4)c1[nH]c4ccccc4c1C[C@H]23`, the IC50 in assay [1] amounted to 4.3 µM; in assay [2], 4.5 µM; in assay [3] it was 4.3 µM; in assay [4], 4.4 µM; in assay [5], 4.8 µM.
Turning to `C/C=C1/CN(C)[C@H]2Cc3c([nH]c4ccccc34)C(c3c(OC)ccc4c5c([nH]c34)[C@]3(C(=O)OC)C[C@@H]4C[C@H](CC)[C@@H]3N(CC5)C4)C[C@H]1[C@@H]2C(=O)OC` (stereo not given in full), the IC50 amounted to 4.4 µM in assay [1]; 5.2 µM in assay [2]; 5 µM in assay [3]; 4.1 µM in assay [4]; 5.6 µM in assay [5].
For `C/C=C1/CN2COC[C@]3(C(=O)OC)[C@@H]1C[C@@H](c1c(OC)ccc4c5c([nH]c14)[C@]1(C(=O)OC)C[C@H]4C[C@H](CC)[C@@H]1N(CC5)[C@@H]4CO)c1[nH]c4ccccc4c1C[C@H]23`, in that order: 4.7 µM, 5.1 µM, 4.8 µM, 4.9 µM and 6 µM.
For `C/C=C1/CN(C)[C@H]2Cc3c([nH]c4ccccc34)[C@H](c3cc4c5c([nH]c4cc3OC)[C@]3(C(=O)OC)C[C@@H]4C[C@H](CC)[C@@H]3N(CC5)[C@@H]4CC(C)=O)C[C@H]1[C@@]2(CO)C(=O)OC`, in that order: 4.4 µM, 3.2 µM, 4.6 µM, 4.4 µM and 4.4 µM.
For `CC[C@H]1C[C@H]2CN3CC[C@@]4(O)C(=Nc5cc(OC)c([C@@H]6C[C@H]7[C@@]8(C(=O)OC)CO[C@H](N(C)[C@H]8Cc8c6[nH]c6ccccc86)[C@@]76O[C@H]6C)cc54)[C@](C(=O)OC)(C2)[C@H]13`, in that order: 4.3 µM, 4.5 µM, 4.7 µM, 4.8 µM and 4.6 µM.
`CC[C@]1(O)C[C@@H]2CN(CCc3c([nH]c4ccccc34)[C@@](C(=O)OC)(c3cc4c(cc3OC)N(C)[C@H]3[C@@](O)(C(=O)OC)[C@H](OC(C)=O)[C@]5(CC)C=CCN6CC[C@]43[C@@H]65)C2)C1` [VINBLASTINE]: the IC50 in assay [1] stood at 0.023 µM; in assay [2], 0.032 µM; in assay [3], 0.0044 µM; in assay [4] it was 2.48 µM; in assay [5] it was 0.0073 µM.
For `C/C=C1/CN(C)[C@H]2Cc3c([nH]c4ccccc34)[C@H](c3c(OC)ccc4c5c([nH]c34)[C@]3(C(=O)OC)C[C@H]4C[C@H](CC)[C@@H]3N(CC5)[C@@H]4CO)C[C@H]1[C@]2(CO)C(=O)OC`, in that order: 4.3 µM, 4.5 µM, 4.5 µM, 4.9 µM and 4.9 µM.
For the compound `C/C=C1/CN(C)[C@H]2Cc3c([nH]c4ccccc34)[C@H](c3c(OC)ccc4c5c([nH]c34)[C@]3(C(=O)OC)C[C@H]4C[C@H](CC)[C@@H]3N(CC5)C4)C[C@H]1[C@]2(CO)C(=O)OC`, the 50% inhibitory concentration (IC50) came to 4.5 µM in assay [1]; 4.8 µM in assay [2]; 4.2 µM in assay [3]; 4.1 µM in assay [4]; 5.3 µM in assay [5].
As to `CC[C@H]1C[C@@H]2C[C@@]3(C(=O)OC)c4[nH]c5c([C@@H]6C[C@H]7[C@@]8(C(=O)OC)CO[C@H](N(C)[C@H]8Cc8c6[nH]c6ccccc86)[C@@]76O[C@H]6C)c(OC)ccc5c4CCN([C@@H]2CC(C)=O)[C@@H]13`, the half-inhibitory concentration (IC50) in assay [1] is 8.6 µM; in assay [2] it was 7.7 µM; in assay [3], 7.4 µM; in assay [4], 6.6 µM; in assay [5], above 10 µM.
Turning to `CC[C@H]1C[C@@H]2C[C@@]3(C(=O)OC)c4[nH]c5c([C@@H]6C[C@H]7[C@@]8(C(=O)OC)CO[C@H](N(C)[C@H]8Cc8c6[nH]c6ccccc86)[C@@]76O[C@H]6C)c(OC)ccc5c4CCN(C2=O)[C@@H]13`, the IC50 stood at 5.9 µM in assay [1]; 8.2 µM in assay [2]; 5.7 µM in assay [3]; 5.8 µM in assay [4]; 8.3 µM in assay [5].
For the compound `C/C=C1/CN(C)[C@H]2Cc3c([nH]c4ccccc34)[C@H](c3cc4c5c([nH]c4cc3OC)[C@]3(C(=O)OC)C[C@@H]4C[C@H](CC)[C@@H]3N(CC5)[C@@H]4CC(C)=O)C[C@H]1[C@]2(CO)C(=O)OC`, the concentration for half-maximal inhibition (IC50) in assay [1] was determined as 5.6 µM; in assay [2] it was 4.8 µM; in assay [3] it was 5 µM; in assay [4], 5.1 µM; in assay [5] it was 6.1 µM.
With `C/C=C1/CN2COC[C@]3(C(=O)OC)[C@@H]1C[C@@H](c1c(OC)ccc4c1N=C1[C@]5(C(=O)OC)C[C@H]6C[C@H](CC)[C@@H]5N(CC[C@]14O)C6)c1[nH]c4ccccc4c1C[C@H]23`, the IC50 in assay [1] was 4.9 µM; in assay [2], 8.2 µM; in assay [3], 4.5 µM; in assay [4], 4.7 µM; in assay [5], 6.5 µM.
Turning to `C/C=C1/CN(C)[C@H]2Cc3c([nH]c4ccccc34)[C@H](c3ccc4[nH]c5c(c4c3)CCN3C[C@@H]4C[C@H](CC)[C@H]3[C@@]5(C(=O)OC)C4)C[C@H]1[C@]2(CO)C(=O)OC`, the IC50 in assay [1] is 9.8 µM; in assay [2] it was 5.2 µM; in assay [3] it was 6.7 µM; in assay [4] it was 8.3 µM; in assay [5] it was above 10 µM.
As to `CC[C@H]1C[C@@H]2C[C@@]3(C(=O)OC)c4[nH]c5c([C@@H]6C[C@H]7[C@@]8(C(=O)OC)CO[C@H](N(C)[C@H]8Cc8c6[nH]c6ccccc86)[C@]76O[C@@H]6C)c(OC)ccc5c4CCN([C@@H]2CC(C)=O)[C@@H]13`, the half-inhibitory concentration (IC50) in assay [1], in assay [2], in assay [3], in assay [4] and in assay [5] was above 10 µM in each case.
Regarding `C/C=C1/CN(C)[C@H]2Cc3c([nH]c4ccccc34)[C@H](c3c(OC)ccc4c5c([nH]c34)[C@]3(C(=O)OC)C[C@H]4C[C@H](CC)[C@@H]3N3C[C@@H]5O[C@H]43)C[C@H]1[C@]2(CO)C(=O)OC`, the 50% inhibitory concentration (IC50) came to 5.3 µM in assay [1]; 4.8 µM in assay [2]; 4.8 µM in assay [3]; 4.7 µM in assay [4]; 5.6 µM in assay [5].
`CC(=O)O[C@H]1C(=O)[C@@]2(C)[C@H]([C@H](OC(=O)c3ccccc3)[C@]3(O)C[C@H](OC(=O)[C@H](O)[C@@H](NC(=O)c4ccccc4)c4ccccc4)C(C)=C1C3(C)C)[C@]1(OC(C)=O)CO[C@@H]1C[C@@H]2O` [PACLITAXEL]: the half-inhibitory concentration (IC50) in assay [1] amounted to 0.0045 µM; in assay [2] it was 0.007 µM; in assay [3], 0.0036 µM; in assay [4], 2.36 µM; in assay [5] it was 0.0088 µM.
The corresponding values for `C/C=C1/CN(C)[C@H]2Cc3c([nH]c4ccccc34)[C@H](c3cc4c(cc3OC)N=C3[C@]5(C(=O)OC)C[C@H]6C[C@H](CC)[C@@H]5N(CC[C@@]34O)C6)C[C@H]1[C@]2(CO)C(=O)OC` are 3.1 µM, 2.8 µM, 2.7 µM, 2.6 µM and 3 µM.
As for `C/C=C1/CN(C)[C@H]2Cc3c([nH]c4ccccc34)[C@H](c3cc4[nH]c5c(c4cc3OC)CCN3C[C@H]4C[C@H](CC)[C@H]3[C@H]5C4)C[C@H]1[C@@H]2C(=O)OC`, the IC50 in assay [1] is 4.3 µM; in assay [2], 4.5 µM; in assay [3], 4.8 µM; in assay [4] it was 4.4 µM; in assay [5], 4.7 µM.
